Test results: ChEMBL document CHEMBL1158573, “Cytotoxic and NF-kappaB inhibitory constituents of Artocarpus rigida” (J Nat Prod, 2010)
pEC50: −log10 of the molar value. Active and inactive are the calls of the source. The rule behind the calls is not given here.

Columns and labels:
HT-29 = experiment: Cytotoxicity against human HT-29 cells after 3 days by SRB assay; format: functional; conditions: for pEC50: HT-29, 72 h, read-out: ED50 (the source's name)
How it was run: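 HT-29 colon cancer cells, trypsinized and seeded in 96-well plates, treated with compounds in DMSO (DMSO as negative control). Incubated 3 days at 37 °C, 5% CO2, then fixed, 30 min at room temperature, washed, dried overnight, stained with sulforhodamine B. Dye solubilized in tris-base buffer, absorbance read at 515 nm. Cytotoxicity calculated versus DMSO control, reported as ED50 (μM). Paclitaxel as positive control.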

[1] = molecular target: T1, Nuclear factor NF-kappa-B p105 subunit (Homo sapiens) (UniProt P19838); experiment: Inhibition of NFkappa p50 isolated from nuclear extract of human HeLa cells assessed as blockade of binding to biotinylated consesus sequence by chemiluminescence assay; format: cell-free
T1 sequence (whole entry): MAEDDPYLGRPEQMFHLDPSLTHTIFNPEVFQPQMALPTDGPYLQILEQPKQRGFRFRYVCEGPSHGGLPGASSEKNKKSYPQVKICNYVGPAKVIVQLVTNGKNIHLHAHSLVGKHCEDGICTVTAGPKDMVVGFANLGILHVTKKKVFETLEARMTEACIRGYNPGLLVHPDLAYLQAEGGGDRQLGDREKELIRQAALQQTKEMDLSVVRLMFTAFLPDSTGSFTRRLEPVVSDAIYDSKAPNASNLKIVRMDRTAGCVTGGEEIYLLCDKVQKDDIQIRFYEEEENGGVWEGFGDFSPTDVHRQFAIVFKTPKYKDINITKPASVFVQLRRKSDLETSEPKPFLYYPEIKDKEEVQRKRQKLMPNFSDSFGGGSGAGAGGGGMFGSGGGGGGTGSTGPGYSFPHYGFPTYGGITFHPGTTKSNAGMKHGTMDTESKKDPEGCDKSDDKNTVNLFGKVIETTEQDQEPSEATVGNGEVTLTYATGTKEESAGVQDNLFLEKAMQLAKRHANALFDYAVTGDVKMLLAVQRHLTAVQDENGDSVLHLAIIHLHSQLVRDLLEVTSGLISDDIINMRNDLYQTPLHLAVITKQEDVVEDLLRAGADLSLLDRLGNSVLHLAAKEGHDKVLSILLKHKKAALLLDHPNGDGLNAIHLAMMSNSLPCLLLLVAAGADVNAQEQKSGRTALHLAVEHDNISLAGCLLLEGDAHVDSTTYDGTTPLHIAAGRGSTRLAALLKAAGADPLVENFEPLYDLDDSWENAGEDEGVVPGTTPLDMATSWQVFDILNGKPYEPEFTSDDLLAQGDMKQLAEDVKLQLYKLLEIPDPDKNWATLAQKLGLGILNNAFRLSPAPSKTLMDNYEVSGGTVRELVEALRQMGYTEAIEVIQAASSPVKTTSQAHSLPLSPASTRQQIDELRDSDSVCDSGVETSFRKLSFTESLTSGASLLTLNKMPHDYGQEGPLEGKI
How it was run: (§1)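 ELISA-format transcription factor assay. HeLa nuclear extract was treated with samples, and activated p50 or p65 bound to a biotinylated consensus sequence was detected by chemiluminescence on a plate reader. IC50 reported in μM.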

[2] = molecular target: Transcription factor p65 (Homo sapiens) (UniProt Q04206); experiment: Inhibition of NFkappa p65 isolated from nuclear extract of human HeLa cells assessed as blockade of binding to biotinylated consesus sequence by chemiluminescence assay; format: cell-free; how it was run: as §1
Transcription factor p65 (Homo sapiens), sequence (Q04206 whole entry): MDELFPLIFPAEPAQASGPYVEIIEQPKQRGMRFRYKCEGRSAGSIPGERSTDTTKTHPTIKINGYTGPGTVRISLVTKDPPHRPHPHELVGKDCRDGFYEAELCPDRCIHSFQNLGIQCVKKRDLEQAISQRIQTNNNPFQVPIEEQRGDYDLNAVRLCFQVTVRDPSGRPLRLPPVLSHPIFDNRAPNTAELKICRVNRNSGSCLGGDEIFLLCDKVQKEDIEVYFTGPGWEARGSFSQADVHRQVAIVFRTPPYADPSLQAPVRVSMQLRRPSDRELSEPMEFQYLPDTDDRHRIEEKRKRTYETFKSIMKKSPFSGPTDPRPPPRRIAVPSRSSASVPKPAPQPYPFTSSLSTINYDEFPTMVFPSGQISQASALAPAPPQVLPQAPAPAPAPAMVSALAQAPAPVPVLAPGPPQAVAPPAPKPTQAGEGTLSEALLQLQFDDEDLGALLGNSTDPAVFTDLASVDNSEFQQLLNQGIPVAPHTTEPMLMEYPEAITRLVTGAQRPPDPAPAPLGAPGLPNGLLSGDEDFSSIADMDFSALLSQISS

**Q.** How did the pEC50 (HT-29) turn out when CC1(C)C=Cc2cc3c(cc2O1)Oc1cc(O)ccc1C(O)=C3 [ARTORISTILBENE] was run?
**A.** Its pEC50 is 4.97.

**Q.** What does the source list for CC(C)=CCc1c(O)cc2oc3c(cc4c5c(c(O)c(CC=C(C)C)c(O)c53)OC4(C)C)c(=O)c2c1O?
**A.** Activity (HT-29): inactive; Activity [1]: inactive; Activity [2]: inactive

**Q.** What does the source list for C=C(C)c1cc2c(=O)c3c(O)c(CC=C(C)C)c(O)cc3oc2c2c(O)c3c(c(O)c12)OC(C)(C)C=C3?
**A.** Activity (HT-29): inactive; Activity [1]: inactive; Activity [2]: inactive

**Q.** C=C(C)c1cc2c(=O)c3c(O)c(CC=C(C)C)c(O)cc3oc2c2c1C(=O)C(O)=C(CC=C(C)C)C2=O [ARTORIGIDIN C] was tested. Which pEC50 (HT-29) did it give?
**A.** Its pEC50 is < 5.00.

**Q.** For COc1cc(O)c2c(=O)c3cc4c5c(c(O)cc(O)c5c3oc2c1)OC4(C)C, which Activity (HT-29) is on record?
**A.** Its Activity is “inactive”.

**Q.** And the Activity [1]?
**A.** Its Activity is “inactive”.

**Q.** And the Activity [2]?
**A.** The Activity was “inactive”.

**Q.** For C[C@H]1[C@H](C)CC[C@]2(C(=O)O)CC[C@]3(C)C(=CC[C@@H]4[C@@]5(C)CC[C@H](O)C(C)(C)[C@@H]5CC[C@]43C)[C@H]12, which Activity (HT-29) is on record?
**A.** The Activity was “inactive”.

**Q.** And the Activity [1]?
**A.** Its Activity is “inactive”.

**Q.** And the Activity [2]?
**A.** Its Activity is “inactive”.

**Q.** How did the Activity (HT-29) turn out when C=C(C)[C@@H]1CC[C@]2(C(=O)O)CC[C@]3(C)[C@H](CC[C@@H]4[C@@]5(C)CC[C@H](O)C(C)(C)[C@@H]5CC[C@]43C)[C@@H]12 was run?
**A.** Its Activity is “inactive”.

**Q.** What about the Activity [1] of the same compound?
**A.** The Activity was “inactive”.

**Q.** And the Activity [2]?
**A.** Its Activity is “inactive”.

**Q.** How did the pEC50 (HT-29) turn out when CC(=O)O[C@H]1C(=O)[C@@]2(C)[C@H]([C@H](OC(=O)c3ccccc3)[C@]3(O)C[C@H](OC(=O)[C@H](O)[C@@H](NC(=O)c4ccccc4)c4ccccc4)C(C)=C1C3(C)C)[C@]1(OC(C)=O)CO[C@@H]1C[C@@H]2O [PACLITAXEL] was run?
**A.** The pEC50 was 10.00.

**Q.** With C=C(C)[C@H]1Cc2c(oc3c4c(cc(O)c3c2=O)OC(C)(C)C=C4)-c2c(O)cc(O)c(O)c21 [ARTOBILOXANTHONE] as the compound, how does the pEC50 (HT-29) read?
**A.** Its pEC50 is < 5.00.
